Assay results as given in PubChem BioAssay.
Records with an inconclusive call do not appear.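 How the source made its calls, unless noted: active means RAM network inhibition above 8.4% in each of two replicates, 3 SD over the compound average; inconclusive means above 8.4% inhibition in only one replicate; inactive means 8.4% inhibition or less in each replicate.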

Columns and labels:
[1] = OD615 S. cerevisiae growth inhibition, permissive medium, pilot counter-assay, permissive growth control for S. cerevisiae lifespan shortening project (AID 705;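 active means growth inhibition above 25% in both replicates, a cutoff set 3 SD above the mean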); details: OD615, 24 h, at 10 µM, hits give high values
Outline: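 assay system = Saccharomyces cerevisiae strain carrying genetically modified DeaD replicative-lifespan system | technique = absorbance (optical density) at 615 nm | buffer or medium = permissive raffinose/galactose medium | timing = cells pre-grown 4 h, then 24 h compound exposure, 30 °C humidified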

[2] = Restrictive medium S. cerevisiae growth inhibition, OD615, pilot screen of yeast lifespan reduction project, restrictive growth control (AID 706;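 active means growth inhibition above a set limit, 3 SD over mean compound inhibition, in both replicates, cut at about 43% in these data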;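 further: modified DeaD lifespan yeast strain shifted to restrictive glucose medium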); details: OD615, 48 h, at 10 µM, hits give high values
Outline: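 System: modified S. cerevisiae. Buffer or medium: CSMM-D glucose medium. Incubation: 4 h pre-growth plus 48 h compound exposure, 30 °C. Detection: absorbance (optical density) measured at 615 nm.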

[3] = viability gain of MRP-1-high H69AR cells under doxorubicin, pilot screen, MRP-1 activator project, CellTiter-Glo, duplicate (AID 807;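 active means viability increase at or above a cutoff of the median across tested compounds plus 3 SD, cut at about 8.5% in these data, passing the limit was not always enough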;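 further: compound pretreatment 18-22 h then 72 h combined with doxorubicin; 0% = doxorubicin alone and 100% = vehicle without doxorubicin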); details: H69AR viability with doxorubicin, CellTiter-Glo luminescence; at 10 µM; hits give high values
[4] = growth suppression of beta-catenin knockout HCT116, pilot screen, human colon tumor cells (AID 823;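 active means cell viability at or below a set limit in both duplicate runs, the limit being the all-compound median minus 4 SD, cut at about 23% in these data, passing the limit was not always enough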;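 further: 0% = wells killed by 20 µM Hyamine and 100% = untreated DMSO cell wells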); details: CellTiter-Glo, 60 h, at 10 µM, hits give low values
[5] = growth suppression of PTEN-deleted HCT116, pilot screen, cell-based, HCT116 clonal line, CellTiter-Glo (AID 824;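 active means viability at or below 27.92% in each of two runs, the all-compound median minus 4 SD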;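 further: 0% = 20 µM Hyamine control and 100% = vehicle cell control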); details: 60 h, at 10 µM, hits give low values
[6] = inhibitors of the yeast RAM network, pilot screen, dse1pr::URA3 reporter, 5-FOA selection (AID 869;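 active means inhibition over a set limit, the all-compound mean plus 3 SD, in both replicate runs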;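 further: 0% = DMSO wells with no growth and 100% = 10 µM 1-NA-PP1 with full growth; RAM network block rescues cells from 5-FOA so hits raise OD615 growth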); details: S. cerevisiae dse1pr::URA3 5-FOA growth, OD615, 2 d; at 10 µM; hits give high values; strain carries analog-sensitive mutant Cbk1 kinase
[7] = RAM signaling pathway blockade in yeast – S. cerevisiae, Pdr1DBD-CYC8 efflux-inhibited sensitized strain, primary screen (AID 1298);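 further: 0% = DMSO untreated cells without growth and 100% = 10 µM 1-NA-PP1 full growth; higher means more yeast growth rescued from 5-FOA killing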; details: S. cerevisiae cbk1-as DSE1-URA3 strain, 5-FOA growth OD615, 2 d; at 50 µM; hits give high values

COc1ccc(N(CC(=O)Nc2ccc3c(c2)OCO3)S(=O)(=O)c2ccccc2)c(OC)c1
inactive: growth inhibition [1] -7.79% | growth inhibition [2] -13.1% | viability increase [3] -2.07% | viability [4] 71.8% | viability [5] 75.6% | inhibition [6] 2.93% | RAM network inhibition [7] 9.79%

O=C(CSc1cn(Cc2ccccc2)c2ccccc12)Nc1nccs1
inactive: growth inhibition [1] -7.55% | growth inhibition [2] 3.57% | viability increase [3] 1.89% | viability [4] 88.8% | viability [5] 85.4% | inhibition [6] 1.73% | RAM network inhibition [7] 0.83%

O=C1O/C(=C\C(=O)N2CCOCC2)c2ccccc21
inactive: growth inhibition [1] -2.53% | growth inhibition [2] 2.46% | viability increase [3] -1.56% | viability [4] 94.5% | viability [5] 99.2% | inhibition [6] 2.46% | RAM network inhibition [7] 4.69%

O=S(=O)(c1ccc(OCc2nc3ccccc3s2)c(Cl)c1)N1CCOCC1
inactive: growth inhibition [1] -7% | growth inhibition [2] 9.42% | viability increase [3] -0.83% | viability [4] 91.5% | viability [5] 88.6% | inhibition [6] 1.26% | RAM network inhibition [7] -0.57%

Cc1cc(OC2CCCCC2)nc(-c2ccccc2O)n1
inactive: growth inhibition [1] -21.5% | growth inhibition [2] -17.2% | viability increase [3] -0.33% | viability [4] 87% | viability [5] 81.5% | inhibition [6] 1.9% | RAM network inhibition [7] 12.3%

O=C(Nc1nc(-c2ccco2)c(-c2ccco2)s1)C1CC(=O)N(c2ccc3c(c2)OCCO3)C1 (configuration not stated)
inactive: growth inhibition [1] -14.8% | growth inhibition [2] -20.3% | viability increase [3] -3.72% | viability [4] 76.5% | viability [5] 78.8% | inhibition [6] 2.66% | RAM network inhibition [7] 4.02%

Clc1cccc(Nc2ncnc3c2cnn3-c2ccccc2)c1
inactive: growth inhibition [1] -15.3% | growth inhibition [2] -12.2% | viability increase [3] -2.07% | viability [4] 82.5% | viability [5] 78.6% | inhibition [6] 2.04% | RAM network inhibition [7] 4.85%

O=S(=O)(NC1=NCCCCC1)c1cccs1
inactive: growth inhibition [1] -0.86% | growth inhibition [2] -16.7% | viability increase [3] -0.2% | viability [4] 100% | viability [5] 98.2% | inhibition [6] 0.765% | RAM network inhibition [7] 5.54%

O=C(c1cnn(-c2ccccc2)c1-n1cccc1)N1CCN(C2CCCCC2)CC1
inactive: growth inhibition [1] -1.61% | growth inhibition [2] 5.93% | viability increase [3] -3.1% | viability [4] 94% | viability [5] 93.4% | inhibition [6] 1.35% | RAM network inhibition [7] 2.87%

Cc1cc(C)nc(SCC(=O)N2CCCCC2)n1
inactive: growth inhibition [1] -13.6% | growth inhibition [2] -20% | viability increase [3] 0.71% | viability [4] 97.4% | viability [5] 101% | inhibition [6] 2.34% | RAM network inhibition [7] 0.74%

Cc1ccc(Nc2cc(C)nc3nc(C)nn23)c(C)c1
inactive: growth inhibition [1] -9.53% | growth inhibition [2] 8.84% | viability increase [3] -3.9% | viability [4] 95.1% | viability [5] 96.9% | inhibition [6] -0.02% | RAM network inhibition [7] -0.78%

COc1ccc(C2N(c3ccc(OC)cc3)C(=O)C3CCCN32)cc1 (configuration not stated)
inactive: growth inhibition [1] -3.41% | growth inhibition [2] 2.04% | viability increase [3] -1.64% | viability [4] 106% | viability [5] 102% | inhibition [6] 0.67% | RAM network inhibition [7] -0.16%

CCOC(=O)c1ccc2[nH]c(C)cc(=O)c2c1
inactive: growth inhibition [1] -1.86% | growth inhibition [2] 1.21% | viability increase [3] -0.4% | viability [4] 98% | viability [5] 98% | inhibition [6] 1.35% | RAM network inhibition [7] 9.46%

CCOC(=O)Cn1c(=O)oc2cc(S(=O)(=O)NCc3cccs3)ccc21
inactive: growth inhibition [1] -3.16% | growth inhibition [2] 1.21% | viability increase [3] -1.22% | viability [4] 90.6% | viability [5] 86.9% | inhibition [6] 0.73% | RAM network inhibition [7] 0.2%

O=C(NCCN1CCCC1)c1ccc(CS(=O)(=O)c2c(Cl)cccc2Cl)o1
inactive: growth inhibition [1] -6.75% | growth inhibition [2] -20.8% | viability increase [3] -0.97% | viability [4] 106% | viability [5] 102% | inhibition [6] 1.5% | RAM network inhibition [7] 2.61%

O=C(c1ccc(CN2CCc3ccccc3C2)cc1)N1CCCCC1
inactive: growth inhibition [1] 4.87% | growth inhibition [2] 3.72% | viability increase [3] -2.43% | viability [4] 94.2% | viability [5] 93.9% | inhibition [6] 3.59% | RAM network inhibition [7] 4.9%

COc1ccc(S(=O)(=O)N2CCC(C(=O)N3CCOCC3)CC2)cc1OC
inactive: growth inhibition [1] -15.4% | growth inhibition [2] -6.63% | viability increase [3] -0.87% | viability [4] 91.5% | viability [5] 94.8% | inhibition [6] 0.825% | RAM network inhibition [7] 2.43%

COc1ccc(Cc2nnc(NC(=O)c3c(-c4ccccc4)noc3C)s2)cc1
inactive: growth inhibition [1] -14% | growth inhibition [2] -3.4% | viability increase [3] 0.94% | viability [4] 88.3% | viability [5] 85.2% | inhibition [6] 1.82% | RAM network inhibition [7] 5.46%

CCOc1cc(CN2CCN(c3cccc(C(F)(F)F)c3)CC2)ccc1O
inactive: growth inhibition [1] -9.48% | growth inhibition [2] -4.3% | viability increase [3] -5.3% | viability [4] 82.7% | viability [5] 82.9% | inhibition [6] 1.4% | RAM network inhibition [7] 0.97%

CCCCN(C)C(=O)C(Cc1ccccc1)NS(=O)(=O)c1ccc2c(c1)CCC(=O)N2 (configuration not stated)
inactive: growth inhibition [1] -18.6% | growth inhibition [2] -11.7% | viability increase [3] -2.47% | viability [4] 89.5% | viability [5] 90.2% | inhibition [6] 1.44% | RAM network inhibition [7] 6.27%

Cn1c(=O)[nH]c(=O)c2c1nc(N1CCCCC1)n2CCSc1nc2ccccc2o1
inactive: growth inhibition [1] -4.52% | growth inhibition [2] -1.63% | viability increase [3] -3.7% | viability [4] 90.7% | viability [5] 92.4% | inhibition [6] 1.11% | RAM network inhibition [7] 1.87%

COc1ccc(-n2c(C)nc3c(cnn3-c3ccc(C)c(C)c3)c2=O)cc1
inactive: growth inhibition [1] -13.7% | growth inhibition [2] 8.51% | viability increase [3] 2.3% | viability [4] 86% | viability [5] 79% | inhibition [6] 2.09% | RAM network inhibition [7] 5.89%

CCSC(C)CC1CC(=O)CC(=O)C1 (configuration not stated)
inactive: growth inhibition [1] -11.7% | growth inhibition [2] 6.03% | viability increase [3] 0.29% | viability [4] 94% | viability [5] 89.9% | inhibition [6] 1.39% | RAM network inhibition [7] 2.13%

O=C(NCc1cccnc1)c1cccc(S(=O)(=O)N2CCOCC2)c1
inactive: growth inhibition [1] -7.59% | growth inhibition [2] 1.51% | viability increase [3] 0.32% | viability [4] 103% | viability [5] 101% | inhibition [6] 1.6% | RAM network inhibition [7] 0.62%

O=C1CC(c2cccnc2)c2cc3c(cc2N1)OCCO3 (configuration not stated)
inactive: growth inhibition [1] 2.41% | growth inhibition [2] -0.935% | viability increase [3] -2.86% | viability [4] 91.5% | viability [5] 91.9% | inhibition [6] 2.35% | RAM network inhibition [7] 2.43%

Cc1c(NC(=O)c2ccc3c(c2)OCO3)cccc1-c1nc2ncccc2o1
inactive: growth inhibition [1] -9.32% | growth inhibition [2] -13.2% | viability increase [3] -1.14% | viability [4] 102% | viability [5] 95.3% | inhibition [6] 2.48% | RAM network inhibition [7] 3.92%

NC(=O)C1CCN(CCCNC2CC(=O)N(Cc3ccc(N4CCCC4=O)cc3)C2=O)CC1 (configuration not stated)
inactive: growth inhibition [1] -14.8% | growth inhibition [2] -4.07% | viability increase [3] -0.01% | viability [4] 98.7% | viability [5] 98.7% | inhibition [6] 1.15% | RAM network inhibition [7] 5.68%

COc1ccc(CNC(=O)c2ccc3c(c2)N(C)C(=O)CS3=O)cc1 (configuration not stated)
inactive: growth inhibition [1] -1% | growth inhibition [2] 7.29% | viability increase [3] 1.48% | viability [4] 103% | viability [5] 97.3% | inhibition [6] 1.41% | RAM network inhibition [7] 2.04%

OCc1cn(-c2ccccc2)nc1-c1ccc(-c2nn(-c3ccccc3)cc2CO)cc1
inactive: growth inhibition [1] 3.83% | growth inhibition [2] -4.29% | viability increase [3] -4.72% | viability [4] 102% | viability [5] 95.1% | inhibition [6] 1.8% | RAM network inhibition [7] 5.84%

COc1ccc(N2C(=O)C3CCCN3C2c2cccc(C)c2)cc1 (configuration not stated)
inactive: growth inhibition [1] 2.65% | growth inhibition [2] 15% | viability increase [3] -3.13% | viability [4] 97.4% | viability [5] 100% | inhibition [6] 1.83% | RAM network inhibition [7] -1.25%

Cc1nnc(NC(=O)C(C)Sc2nncn2C)s1 (configuration not stated)
inactive: growth inhibition [1] -15.9% | growth inhibition [2] -22.2% | viability increase [3] 3.71% | viability [4] 107% | viability [5] 94.8% | inhibition [6] 1.18% | RAM network inhibition [7] 1.06%

CCOc1ccc(S(=O)(=O)n2ccnc2)c2ccccc12
inactive: growth inhibition [1] -2.9% | growth inhibition [2] 0.2% | viability increase [3] -1.1% | viability [4] 101% | viability [5] 106% | inhibition [6] 0.31% | RAM network inhibition [7] 2.78%

Cc1nnc(SCCn2c(N(C)Cc3ccccc3)nc3c2c(=O)[nH]c(=O)n3C)s1
inactive: growth inhibition [1] -9.54% | growth inhibition [2] -5.15% | viability increase [3] -3.65% | viability [4] 99.8% | viability [5] 97.5% | inhibition [6] 2.33% | RAM network inhibition [7] 5.64%

O=C(CSc1nc2c(cnn2-c2ccc(F)cc2)c(=O)[nH]1)N1CCCCCC1
inactive: growth inhibition [1] -3.72% | growth inhibition [2] -9.65% | viability increase [3] -3.34% | viability [4] 94.2% | viability [5] 93% | inhibition [6] 1.53% | RAM network inhibition [7] -0.11%

Cc1ccc(Cl)cc1N1CCN(C(=O)C2CCC(=O)N2C(C)C)CC1 (configuration not stated)
inactive: growth inhibition [1] -2.15% | growth inhibition [2] -5.95% | viability increase [3] 2.45% | viability [4] 93.6% | viability [5] 85.8% | inhibition [6] -0.505% | RAM network inhibition [7] 5.7%

CCCc1cc(=O)[nH]c(SCC(=O)NC2CCCCC2)n1
inactive: growth inhibition [1] 2.37% | growth inhibition [2] 0.01% | viability increase [3] -1.41% | viability [4] 89.5% | viability [5] 94.8% | inhibition [6] 0.82% | RAM network inhibition [7] 0.46%
